Source: PubChem BioAssay (several laboratories)
ROMK primary = modulators of human ROMK potassium channel; Tet-inducible ROMK, thallium flux fluorescence; actives lie on both sides; B-score at 10 µM; 130,000 compounds, 2% hits; AID 1918;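 active means signal ratio slope over the read window, or its plate-corrected B-score, at least 3 SD from the plate mean, either direction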;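 further: B-score of the F/F0 ratio slope over 7 to 12 s after thallium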
Cl transport mod = modulates chloride dependent transport by human KCC2 | B-score of Tl+ flux slope (higher = more flux/activation; lower = inhibition) at 10 µM | AID 1456 | Q9H2X9 | KCC2 cells, thallium flux FluoZin-2 fluorescence | 190,000 compounds, 2.2% hits;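 active means thallium flux slope and its plate-corrected score both differing from the plate sample mean at a set confidence after two filtering rounds, in either direction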;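 further: slope of fluorescence scaled to starting intensity during 10 to 20 s after thallium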
Target sequence (Q9H2X9 whole entry, looked up): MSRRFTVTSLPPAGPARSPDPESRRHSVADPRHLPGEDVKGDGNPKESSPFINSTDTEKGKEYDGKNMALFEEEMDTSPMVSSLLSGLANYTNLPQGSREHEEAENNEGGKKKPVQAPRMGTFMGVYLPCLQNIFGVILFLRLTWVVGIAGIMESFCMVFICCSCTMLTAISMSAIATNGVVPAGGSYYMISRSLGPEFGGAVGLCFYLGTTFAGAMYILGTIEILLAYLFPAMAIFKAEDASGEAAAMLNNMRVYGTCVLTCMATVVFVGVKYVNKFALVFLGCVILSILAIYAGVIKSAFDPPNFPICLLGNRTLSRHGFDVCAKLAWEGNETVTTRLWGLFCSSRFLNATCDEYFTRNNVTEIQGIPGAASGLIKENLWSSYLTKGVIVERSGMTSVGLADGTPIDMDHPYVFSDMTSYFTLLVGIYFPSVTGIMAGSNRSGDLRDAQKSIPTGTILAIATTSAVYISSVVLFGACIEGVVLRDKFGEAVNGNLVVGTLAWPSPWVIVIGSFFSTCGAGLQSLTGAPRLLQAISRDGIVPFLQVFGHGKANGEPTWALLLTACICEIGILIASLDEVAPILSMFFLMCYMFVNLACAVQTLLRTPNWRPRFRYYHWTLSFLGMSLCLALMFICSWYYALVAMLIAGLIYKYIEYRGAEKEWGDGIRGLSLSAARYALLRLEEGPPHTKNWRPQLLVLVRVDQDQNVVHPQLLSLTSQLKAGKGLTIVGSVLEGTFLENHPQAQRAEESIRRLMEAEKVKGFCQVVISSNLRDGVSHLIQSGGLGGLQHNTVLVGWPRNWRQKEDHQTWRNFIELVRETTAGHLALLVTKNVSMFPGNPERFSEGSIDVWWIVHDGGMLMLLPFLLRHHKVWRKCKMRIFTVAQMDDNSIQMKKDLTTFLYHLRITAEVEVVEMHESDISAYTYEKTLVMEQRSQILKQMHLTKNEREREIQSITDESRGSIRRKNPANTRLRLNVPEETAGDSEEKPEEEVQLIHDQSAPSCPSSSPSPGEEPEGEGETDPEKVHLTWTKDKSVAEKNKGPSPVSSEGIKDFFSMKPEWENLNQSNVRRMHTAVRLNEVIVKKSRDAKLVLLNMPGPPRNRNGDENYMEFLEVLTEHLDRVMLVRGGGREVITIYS
ABCB1 block = human ABCB1 inhibition, ABCG2 as counter-screen; P08183; AID 1326; 190,000 compounds, 0.067% hits; inhibition, % at 6.6 µM; CCRF-Adr cells, JC-1 efflux, flow cytometry; in the data active means inhibition above about 40%;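 further: 0% = vehicle and 100% = reference inhibitor; higher value means more JC-1 retained so stronger ABCB1 efflux block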
PMI act hi M6P = activators of human phosphomannose isomerase at near-saturating mannose 6-phosphate | P34949 | coupled PMI enzyme assay, resazurin fluorescence, 20 min; active compounds read high; 1 = untreated enzyme, 0 = substrate-free blank | activation factor at 20 µM | 190,000 compounds, 0.34% hits;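 active means activation factor of 2 or more at 20 µM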
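Test system: Human PMI in coupled enzyme assay | Input: 15 ng/mL PMI | Medium: HEPES-buffered pH 7.4 with magnesium and detergent | Compound: One concentration, 20 µM, in 1% DMSO | Incubation: Enzyme reaction with compound 20 min at room temperature | Detection: Diaphorase-driven resazurin-to-resorufin fluorescence, excitation 544, emission 590 nm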
ABCG2 block = human ABCG2 inhibition, ABCB1 as counter-screen. AID 1325. Q9UNQ0. IgMXP3 cells, JC-1 efflux, flow cytometry. inhibition, % at 6.6 µM. 190,000 compounds, 0.1% hits;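 active means inhibition above 80%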;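 further: 0% = DMSO and 100% = nicardipine control wells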
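Measure – % inhibition of efflux relative to nicardipine and DMSO · Test system – ABCG2 IgMXP3 and barcoded ABCB1 CCRF-Adr cell mix · Control set – nicardipine as high control, DMSO as low control · Compound – one concentration, 6.6 µM final · Signal – flow cytometry of retained JC-1 fluorescence · Timing – 10 min exposure at 25 °C with rotation, no wash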
PMI activator = activators of human phosphomannose isomerase | purified human PMI, coupled resazurin fluorescence, 20 min; active compounds read high; 1 = vehicle control, 0 substrate-free wells | activation factor at 20 µM | 190,000 compounds, 0.005% hits | AID 1214;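 active means activation factor of 2 or more at 20 µM, relative to plate controls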
KCC2 sec1 = confirmation of human KCC2 transport modulators; shares compounds with Cl transport mod; normalised thallium flux (F/F0 slope) at 10 µM; HEK293-KCC2, thallium flux, FluoZin2 fluorescence; active compounds read high; 3,700 compounds, 15% hits; AID 1713;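 active means thallium flux slope above the same plate's solvent-only control mean plus 3 SD; inconclusive means the two replicate wells disagree; inactive means no significant difference from solvent-only control wells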
KCC2 bumet counter = bumetanide-insensitive thallium flux in KCC2 cells with ouabain, counter-screen | shares compounds with Cl transport mod | HEK293-KCC2 + bumetanide/ouabain, thallium flux FluoZin2; active compounds read high | normalized thallium flux at 10 µM | 3,700 compounds, 49% hits | AID 1714;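 active means thallium entry rate above the same plate's blocked-transporter control wells by more than 3 SD; inconclusive means the two repeat wells disagree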;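 further: raw slope of fluorescence over initial fluorescence between 10 and 20 s after thallium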
KCC2 sec2 = confirmation of human KCC2 transport modulators. shares compounds with Cl transport mod. normalized thallium flux at 10 µM. HEK293-KCC2, thallium flux FluoZin2 fluorescence; actives lie on both sides; F/F0 rise rate, 10–20 s post-thallium. AID 1715. 3,700 compounds, 23% hits;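 active means thallium flux slope more than 3 SD above or below the plate's solvent-only control mean, mostly below; inconclusive means the two repeat wells disagreed; inactive means no significant shift from solvent-only controls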;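 further: raw slope with 0.1% DMSO as baseline and bumetanide as block control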
HEK293 Tl flux = acts in parental HEK cells, KCC2 counter-screen; thallium flux rate (normalised fluorescence) at 10 µM; AID 1716; shares compounds with Cl transport mod; HEK293 parental cells, thallium flux FluoZin2, ouabain; baseline-ratio fluorescence slope, 10–20 s after thallium; 3,700 compounds, 46% hits;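 active means thallium flux rate significantly above the same plate's solvent-only control wells, beyond their mean plus 3 SD; inconclusive means the two replicate wells gave conflicting results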
KCC2 ouabain = KCC2 (human) modulation, ouabain retest; HEK293-KCC2, thallium flux FluoZin2 fluorescence; bidirectional: low = inhibitor, high = activator; shares compounds with Cl transport mod; 3,700 compounds, 48% hits; raw Tl+ flux slope (below DMSO = inhibition, above = activation) at 10 µM;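 active means thallium flux slope beyond 3 SD from same-plate DMSO control mean in most replicates, usually higher, sometimes lower; inconclusive means repeat tests gave conflicting results; inactive means no significant difference from controls in most replicates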;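 further: slope of initial-normalized fluorescence between seconds 10 and 20 after thallium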
HEK293 Tl flux2 = parental HEK flux effect, counter-screen 2; thallium flux slope at 10 µM; HEK293 parental, thallium flux FluoZin-2 fluorescence slope; shares compounds with Cl transport mod; AID 1718; 3,700 compounds, 33% hits;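 active means thallium flux slope above the same plate's solvent-control mean plus 3 SD in both duplicate wells; inconclusive means duplicate wells that disagreed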;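 further: run without ouabain in cells lacking the KCC2 cotransporter; slope of fluorescence scaled to its starting value between 10 and 20 s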
* hit, by the source's call; ? = inconclusive; . = not tested or not shown. Shown are actives, neighbours in structure and some others; about 3.3% of the full set was active somewhere.

SMILES	ROMK primary	Cl transport mod	ABCB1 block	PMI act hi M6P	ABCG2 block	PMI activator	KCC2 sec1	KCC2 bumet counter	KCC2 sec2	HEK293 Tl flux	KCC2 ouabain	HEK293 Tl flux2
Cc1ccc(C)c(NC(=S)NNC(=O)c2sccc2C)c1	0.0875	4.07*	0.1	1	7.0	1	0.0109	0.0261*	0.0379	?	0.0312*	0.0111
COc1ccc(C(=O)N2N=C(c3ccccc3)CC2(O)C(F)(F)F)cc1 (centres undefined)	2.14	10.8*	0.3	1	11.4	1	0.00545	0.0171*	0.0352	0.0138*	0.0258*	0.0169*
COc1cc(C2C3=C(CCCC3=O)Nc3ccc4ncccc4c32)ccc1O (centres undefined)	0.238	-1.06	0.6	0.7	8.8	1.1	.	.	.	.	.	.
CCCOc1ccccc1N/C(=N/c1nc(C)cc(C)n1)NC(=O)Nc1ccc(Cl)cc1	.	0.265	0.3	0.9	1.7	0.9	.	.	.	.	.	.
Cc1ccc(Cl)cc1NC(=S)NCCCSC1CCCCC1	0.179	0.455	1.4	1	25.1	1	.	.	.	.	.	.
CC1(C)CC2=C(CO1)C(=S)NC(c1ccccc1)N2CC1CCCO1 (centres undefined)	0.0308	0.826	.	.	.	.	.	.	.	.	.	.
O=C(/C=N/NC(=O)c1ccc(Cl)cc1Cl)c1ccccc1	.	91.2*	.	.	.	.	0.00622	0.101*	0.0622*	0.0485*	0.0756*	0.0386*
Cn1c(CCCOc2ccc(Cl)cc2Cl)nnc1SCC(=O)Nc1ccc(F)c(Cl)c1	0.441	0.0165	0.2	0.8	0.2	0.8	.	.	.	.	.	.
CCC1=NN2C(=N)/C(=C\c3cccn3-c3ccc(Cl)cc3)C(=O)N=C2S1	2.35	18.5*	-0.9	1	-4.3	1.1	?	0.0433*	0.0301	0.0141*	0.0271	0.0115*
CCOC(=O)Cc1ccc2sc(-c3ccccc3)nc2c1	-0.232	-1.92	0.9	1	45.1	0.9	.	.	.	.	.	.
CCc1ccccc1NC(=S)N=Nc1c(O)n(C)c2ccc(S(=O)(=O)N3CCOCC3)cc12	-0.467	11.1*	-0.5	0.7	-1.5	0.9	0.0136*	0.086*	0.0294	0.0311*	0.0576*	0.0118*
Cc1nn(-c2ccccc2)c(Cl)c1/C=C1\N=C(c2ccccc2)OC1=O	-0.285	-0.0392	.	.	.	.	.	.	.	.	.	.
CCOC(=O)/C(C#N)=C\C1=C(N2CCCC2)CC(C)(CC)OC1 (centres undefined)	0.184	0.273	1.0	1	3.6	1	.	.	.	.	.	.
CCCCCCN1C(=O)C(O)=C(C(C)=O)C1c1ccc(Cl)cc1 (centres undefined)	.	-3.3*	0.3	1	1.0	0.9	0.00927	?	0.0298	0.00824	0.0141*	0.0112
O=C(COc1ccccc1)Nc1nnc(-c2ccc3c(c2)CCCC3)o1	.	8.82*	0.4	1.1	4.3	1.1	?	0.0606*	0.035	0.0243*	0.0415*	0.0123*
O=C(NCCCN1CCOCC1)c1cccs1	.	.	-0.5	0.9	-0.5	0.9	.	.	.	.	.	.
Cn1cncc1C(=O)c1ccccc1	.	1.03	.	.	.	.	.	.	.	.	.	.
Cc1ccccc1C1CC(c2cccs2)Nc2nnnn21 (centres undefined)	-0.567	-0.748	0.8	1.1	3.9	1	.	.	.	.	.	.
CSc1nnc(SCC2=NNC(=O)SC2)s1	0.594	0.0181	.	0.8	-1.0	1	.	.	.	.	.	.
CN(Cc1ccccc1)c1ccc(S(=O)(=O)N2CCC(C(=O)O)CC2)cc1[N+](=O)[O-]	0.0539	0.0675	2.5	0.9	19.1	0.9	.	.	.	.	.	.
COc1ccccc1NS(=O)(=O)c1cccc2cccnc12	.	2.68*	-1.5	0.9	-2.5	0.9	0.00925	0.014*	0.0348	?	0.0229	?
Cn1cccc1Cc1nnc(SCC(=O)Nc2ccc3c(c2)OCO3)n1-c1ccc(F)cc1	.	0.0266	1.8	0.9	13.2	0.9	.	.	.	.	.	.
CCc1nnc(NC(=O)c2ccc(S(=O)(=O)N(CCOC)CCOC)cc2)o1	0.0674	-0.0854	0.3	0.9	1.0	0.8	.	.	.	.	.	.
CCCC1=NN2C(=N)/C(=C\c3cc(C)n(-c4cc(C)cc(C)c4)c3C)C(=O)N=C2S1	0.348	11.7*	-0.6	0.9	-5.2	0.9	0.0102	0.0151*	0.0338	?	0.0252*	0.0131
CCOC(=O)c1c(NC(=O)CC2SC(N)=NC2=O)sc2c1CCCC2 (centres undefined)	.	-3.78*	0.4	0.9	3.7	0.9	0.00659	0.00475	0.0301	?	0.0189	0.00979
SMILES	ROMK primary	Cl transport mod	ABCB1 block	PMI act hi M6P	ABCG2 block	PMI activator	KCC2 sec1	KCC2 bumet counter	KCC2 sec2	HEK293 Tl flux	KCC2 ouabain	HEK293 Tl flux2
Cc1ccccc1Nc1nc(N)nc(CSc2nc3ccccc3c(=O)n2C)n1	-1.98	0.276	0.7	0.9	3.4	1	.	.	.	.	.	.
Cc1c(O)ccc2c3c(c(=O)oc12)CCCC3	-1.28	0.35	0.1	1	1.0	1	.	.	.	.	.	.
Cc1ccc(S(=O)(=O)Nc2cc(C(F)(F)F)ccc2N2CCOCC2)c(C)c1	0.0207	0.66	0.1	0.9	1.1	0.9	.	.	.	.	.	.
COC(=O)c1ccccc1NC(=S)NC(=O)COc1ccc(C(C)C)cc1	0.283	9.71*	0.1	0.9	1.4	0.8	0.0107	0.0174*	0.0346	0.0192*	0.0356*	0.0118
COc1ccc(CCNC(=O)COC(=O)COc2ccc(C#N)cc2)cc1	1.07	-0.491	0.1	1.2	1.0	1.2	.	.	.	.	.	.
CC(O)[C@H]1CNC(=O)C(=O)N1CCCCC1CCCCC1 (some centres undefined)	.	0.102	.	.	.	.	.	.	.	.	.	.
